One data set concerns Sirt7-CLB. The data set is described as follows: NanoBit. Format: binding. The following applies: H3K18-acetylated nucleosomes with ADPr. In outline:
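Sirt7 was fused C-terminally to the NanoLuc large-bit fragment and purified natively. […] Buffer: 50 mM Tris pH 8.0, 250 µg/ml BSA. Incubated 20 min at RT. NanoGlow substrate added (50x final dilution), equilibrated 5 min at 37°C, luminescence read every 30 s for 15 min.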

Data set [1] deals with Sirt7-CLB (Sirt7 with the NanoLuc large bit fused to its C-terminus) (UniProt Q9NRC8). The data set is described as follows: split reporter.
The next data set concerns the target T1, apoSirt7 (Homo sapiens, UniProt Q9NRC8).
T1 sequence (Q9NRC8 1-400): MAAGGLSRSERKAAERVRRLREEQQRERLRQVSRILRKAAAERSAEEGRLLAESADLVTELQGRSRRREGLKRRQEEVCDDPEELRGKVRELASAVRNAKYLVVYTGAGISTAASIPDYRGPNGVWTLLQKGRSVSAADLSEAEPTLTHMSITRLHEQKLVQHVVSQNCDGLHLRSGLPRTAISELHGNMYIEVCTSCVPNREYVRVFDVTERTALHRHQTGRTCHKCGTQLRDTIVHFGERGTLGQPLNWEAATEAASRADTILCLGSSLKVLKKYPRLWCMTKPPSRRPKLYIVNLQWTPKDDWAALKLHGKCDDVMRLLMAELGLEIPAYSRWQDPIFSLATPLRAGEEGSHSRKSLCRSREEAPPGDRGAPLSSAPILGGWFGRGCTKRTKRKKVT
Put plainly: Michaelis-Menten kinetics with variable H3K18 acylated peptide, apoSirt7. Format: biochemical. The following applies: uncomplexed Sirt7, H3K18Ac. In outline: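 Acylated H3K18 peptide serially diluted in 50 mM Tris pH 8.0 with 20% DMSO. 20 µL of Sirt7 solution was mixed with 20 µL of peptide at 37°C. Reactions were started with 10 µL of 10 mM NAD⁺ stock, run 5-60 min at 37°C and quenched with 6% TFA. Products were resolved by C18 HPLC. Product concentration = deacetylated/acetylated peak ratio × total substrate. Three independent experiments; Michaelis-Menten fit.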

In data set [2] the target is T2, Sirt7 (Homo sapiens, UniProt Q9NRC8).
T2 sequence (Q9NRC8 1-400): T1 sequence (Q9NRC8 1-400)
It counts as biochemical. The following applies: saturating H3K18-Deca peptide, variable NAD^+. In outline:
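NAD⁺ serially diluted (10-10000 µM) in 50 mM Tris pH 8.0. Mixed 1:1 with 500 µM (pre-mix) H3K18Ac-DNB or H3K18Deca-DNB peptide in 50 mM Tris pH 8.0, 20% DMSO, 1 mM DTT. Pre-incubated 10 min at 37°C. Started with Sirt7 complex carrying 2 µM nicotinamidase, run 30-60 min, quenched with 6% TFA. HPLC monitored at 400 nm; Michaelis-Menten fit.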

The subject of data set [3] is acidic patch regions of nucleosomes. The data set is described as follows: LANA-FAM nucleosome binding and competition with Sirt7. On the set-up: species or system human. The following applies: LANA-FAM pre-bound to nucleosomes, fluorescence anisotropy.
In data set [4] the target is T2, Sirt7. The conditions noted are these: cited from earlier work; for activity of recombinant apoSirt7 (in words): in vitro.

Like-named read-outs stand apart in the source and are kept apart here.

These results are taken from paper PMC9499614 (ACS chemical biology, 2022).

For `Nc1ncnc2c1ncn2[C@@H]1O[C@H](COP(=O)(O)OP(=O)(O)OC[C@H]2OC(O)[C@H](O)[C@@H]2O)[C@@H](O)[C@H]1O` (stereo partly shown) [ADPr, ADP-ribose], the “reduction in Kd value on ADPr addition” value with Sirt7-CLB was found to be 2.5 fold.

In general, Kd refers to the free concentration of one partner at which half of the binding sites on the other are occupied at equilibrium, for simple one-to-one binding. Read a high Kd as lower affinity. For the compound “H3K18-acetylated small bit nucleosomes (SMB-AcNucs) (from UniProt P0C0S8 1-130; P68431 1-136; P62805 1-103) (complex)”, the dissociation constant Kd in data set [1] came to 3.75 nM.

As usually defined, the Km is the substrate concentration at which the rate is half of its maximum. What is called kcat is the number of substrate molecules converted per active site and unit of time at saturation. As to “Sirt7: 400 amino acid protein within the Class III deacetylase family; recombinant, E. coli”, the “H3K18 deacetylation activity (in words)” value with apoSirt7 is listed as “very low, but readily measurable H3K18 deacetylation activity”. Moreover, the Michaelis-Menten constant (Km) with Sirt7 [2] (read-out: KM^NAD, 50 mM Tris pH 8.0, 37°C, 30-60 min, HPLC) was 680 ± 80 µM. Moreover, the kcat/KM with Sirt7 [2] worked out at 32±4.1 M^−1x s^−1. In addition, in the data set with Sirt7 [2] (50 mM Tris pH 8.0, 37°C, 30-60 min, HPLC), the kcat stood at 0.022 ± 0.001 s⁻¹. In addition, in data set [3], the “displacement of LANA-FAM from nucleosomes (in words)” value is “Competitive displacement of LANA-FAM peptide from the pre-formed LANA-nucleosomal complex”. The “activity of recombinant apoSirt7 (in words)” value with Sirt7 [4] (no reference number at the word, ref [19],[28] in sentence) is “completely inactive”; with Sirt7 [4] (ref [19]), “completely inactive”. Further, the “activity of apoSirt7 (in words)” value with Sirt7 [4] (ref [19],[40]) was “inactive”.
